Test results: ChEMBL document CHEMBL4680287, “Ibrexafungerp: An orally active β-1,3-glucan synthesis inhibitor” (Bioorg Med Chem Lett, 2021)
Converted amounts (≈) assume the structure as drawn.

Assays:
[1] = test system: Candida albicans; assay: Antifungal activity against Candida albicans MY1055 assessed as fungal growth inhibition measured after 24 hrs in presence of 50% mouse serum by liquid microdilution method; assay type: functional
Summary of the method: (§1)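 Broth microdilution per CLSI protocols in RPMI medium. Read-out is the MIC, the lowest concentration completely inhibiting fungal growth. Run without serum and with added serum.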

[2] = Inhibition of beta-1,3-glucan synthase in Candida albicans MY1055 microsomal membrane assessed as inhibition of TCA-insoluble material formation using UDP-[3H]-glucose as substrate incubated for 2 hrs in presence of GTP by radioactivity-based assay; assay type: microsomes, Microsome
Summary of the method: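 GS IC50 measured using Candida albicans MY1055 microsomal membrane fragments as the enzyme source.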

[3] = test system: Aspergillus fumigatus; assay: Antifungal activity against Aspergillus fumigatus MF5668 assessed inhibition of fungal growth by measuring morphological changes measured after 24 hrs by microscopy; assay type: functional; conditions: read-out: MEC
Summary of the method: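 Microdilution per CLSI protocols in RPMI medium. Read-out is the minimum effective concentration (MEC). Run without serum and with 50% human serum.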

[4] = test system: Candida albicans; assay: Antifungal activity against Candida albicans MY1055 assessed as fungal growth inhibition measured after 24 hrs by liquid microdilution method; assay type: functional; summary of the method: as §1
[5] = test system: Candida albicans; assay: Antifungal activity against Candida albicans MY1055 infected in DBA/2 mouse model of disseminated candidiasis assessed as reduction in fungal burden in kidney by measuring log change in colony forming units at 25 mg/kg, po bid for 7 days by TOKA; assay type: functional; conditions: time 7 day
Summary of the method: (§2)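 Murine disseminated candidiasis model (TOKA) in mice challenged with C. albicans MY1055 at 2.44 x 10^4 CFU/mouse. Dosed PO, or IP where stated. Kidneys collected aseptically 7 days after challenge and CFUs/g counted. Change in log CFU/g is relative to sham-treated controls; significance by two-tailed t test. Clearance is the percentage of kidneys below the detection limit.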

[6] = test system: Candida albicans; assay: Antifungal activity against Candida albicans MY1055 infected in DBA/2 mouse model of disseminated candidiasis assessed as reduction in fungal burden in kidney by measuring log change in colony forming units at 6.25 mg/kg, po bid for 7 days by TOKA; assay type: functional; conditions: time 7 day; summary of the method: as §2
[7] = test system: Candida albicans; assay: Antifungal activity against Candida albicans MY1055 infected in DBA/2 mouse model of disseminated candidiasis assessed as reduction in fungal burden in kidney by measuring log change in colony forming units at 12.5 mg/kg, po bid for 7 days by TOKA; assay type: functional; conditions: time 7 day; summary of the method: as §2
[8] = Dose normalized AUC in po dosed mouse; assay type: ADME, organism-based; conditions: in vivo
[9] = Oral bioavailability in mouse; assay type: ADME, organism-based; conditions: in vivo
Summary of the method: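 Oral bioavailability calculated as oral AUC normalized to the IV dose, divided by the IV AUC.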

Row | SMILES | MIC [1] | IC50 [2] | MIC [4] | AUC/dose [8] | bioavailability [9] | minimal effective concentration [3] | Activity [5] | Activity [6] | Activity [7]
1 | CCCc1ncnn1[C@@H]1C[C@@]23COC[C@](C)([C@@H]2CC[C@H]2C3=CC[C@@]3(C)[C@H](C(=O)O)[C@@](C)([C@H](C)C(C)C)CC[C@]23C)[C@H]1OC[C@](C)(N)C(C)C | 16 µg/mL | 0.003 µg/mL | 8 µg/mL (≈ 11.7 µM) |  |  | < 0.03 µg/mL |  |  | 
2 | Cc1ncnn1[C@@H]1C[C@@]23COC[C@](C)([C@@H]2CC[C@H]2C3=CC[C@@]3(C)[C@H](C(=O)O)[C@@](C)([C@H](C)C(C)C)CC[C@]23C)[C@H]1OC[C@](C)(N)C(C)C | 4 µg/mL | 0.005 µg/mL | 0.25 µg/mL (≈ 0.383 µM) |  |  | 0.03 µg/mL |  |  | 
3 | CC(C)[C@@H](C)[C@@]1(C)CC[C@]2(C)[C@H]3CC[C@@H]4[C@@]5(COC[C@@]4(C)[C@@H](OC[C@](C)(N)C(C)C)[C@H](n4ncnc4-c4ccncn4)C5)C3=CC[C@@]2(C)[C@@H]1C(=O)O | 4 µg/mL | 0.005 µg/mL | < 0.03 µg/mL | 2.38 µM·kg·h/mg | 43% | < 0.03 µg/mL |  |  | 
4 | CC(C)[C@@H](C)[C@@]1(C)CC[C@]2(C)[C@H]3CC[C@@H]4[C@@]5(COC[C@@]4(C)[C@@H](OC[C@](C)(N)C(C)C)[C@H](n4ncnc4-c4cccc(F)c4)C5)C3=CC[C@@]2(C)[C@@H]1C(=O)O | 8 µg/mL | 0.011 µg/mL | 0.25 µg/mL (≈ 0.341 µM) |  |  | < 0.03 µg/mL |  |  | 
5 | COc1cccc(-c2ncnn2[C@@H]2C[C@@]34COC[C@](C)([C@@H]3CC[C@H]3C4=CC[C@@]4(C)[C@H](C(=O)O)[C@@](C)([C@H](C)C(C)C)CC[C@]34C)[C@H]2OC[C@](C)(N)C(C)C)c1 | 32 µg/mL | 0.011 µg/mL | 0.25 µg/mL (≈ 0.336 µM) |  |  | < 0.03 µg/mL |  |  | 
6 | CC(C)[C@@H](C)[C@@]1(C)CC[C@]2(C)[C@H]3CC[C@@H]4[C@@]5(COC[C@@]4(C)[C@@H](OC[C@](C)(N)C(C)C)[C@H](n4ncnc4-c4ccccc4F)C5)C3=CC[C@@]2(C)[C@@H]1C(=O)O | 8 µg/mL |  | 0.5 µg/mL (≈ 0.682 µM) |  |  | < 0.03 µg/mL |  |  | 
7 | CC(C)[C@@H](C)[C@@]1(C)CC[C@]2(C)[C@H]3CC[C@@H]4[C@@]5(COC[C@@]4(C)[C@@H](OC[C@](C)(N)C(C)C)[C@H](n4cncn4)C5)C3=CC[C@@]2(C)[C@@H]1C(=O)O | 4 µg/mL | 0.007 µg/mL | 0.25 µg/mL (≈ 0.391 µM) |  |  | < 0.03 µg/mL |  |  | 
8 | CC(C)[C@@H](C)[C@@]1(C)CC[C@]2(C)[C@H]3CC[C@@H]4[C@@]5(COC[C@@]4(C)[C@@H](OC[C@](C)(N)C(C)C)[C@H](n4ncnc4-c4ccc(F)cc4)C5)C3=CC[C@@]2(C)[C@@H]1C(=O)O | 8 µg/mL | 0.011 µg/mL | 0.25 µg/mL (≈ 0.341 µM) |  |  | < 0.03 µg/mL |  |  | 
9 | CN[C@@](C)(CO[C@H]1[C@H](n2ncnc2-c2ccccn2)C[C@@]23COC[C@]1(C)[C@@H]2CC[C@H]1C3=CC[C@@]2(C)[C@H](C(=O)O)[C@@](C)([C@H](C)C(C)C)CC[C@]12C)C(C)C | 16 µg/mL | 0.003 µg/mL | 0.25 µg/mL (≈ 0.342 µM) |  |  | < 0.03 µg/mL |  |  | 

Further compounds by falling MIC [1], results first:

Row | MIC [1] | IC50 [2] | MIC [4] | AUC/dose [8] | bioavailability [9] | SMILES | minimal effective concentration [3] | Activity [5] | Activity [6] | Activity [7]
10 | 16 µg/mL | 0.006 µg/mL | 0.125 µg/mL (≈ 0.184 µM) |  |  | CC(C)[C@@H](C)[C@@]1(C)CC[C@]2(C)[C@H]3CC[C@@H]4[C@@]5(COC[C@@]4(C)[C@@H](OC[C@](C)(N)C(C)C)[C@H](n4ncnc4C4CC4)C5)C3=CC[C@@]2(C)[C@@H]1C(=O)O | 0.008 µg/mL |  |  | 
11 | 8 µg/mL | 0.015 µg/mL | 0.5 µg/mL (≈ 0.671 µM) |  |  | COc1ccc(-c2ncnn2[C@@H]2C[C@@]34COC[C@](C)([C@@H]3CC[C@H]3C4=CC[C@@]4(C)[C@H](C(=O)O)[C@@](C)([C@H](C)C(C)C)CC[C@]34C)[C@H]2OC[C@](C)(N)C(C)C)cc1 | < 0.03 µg/mL |  |  | 
12 | 8 µg/mL | 0.004 µg/mL | 0.25 µg/mL (≈ 0.349 µM) |  |  | CC(C)[C@@H](C)[C@@]1(C)CC[C@]2(C)[C@H]3CC[C@@H]4[C@@]5(COC[C@@]4(C)[C@@H](OC[C@](C)(N)C(C)C)[C@H](n4ncnc4-c4ncccn4)C5)C3=CC[C@@]2(C)[C@@H]1C(=O)O | < 0.03 µg/mL |  |  | 
13 | 8 µg/mL | 0.01 µg/mL | 0.25 µg/mL (≈ 0.375 µM) |  |  | CCc1ncnn1[C@@H]1C[C@@]23COC[C@](C)([C@@H]2CC[C@H]2C3=CC[C@@]3(C)[C@H](C(=O)O)[C@@](C)([C@H](C)C(C)C)CC[C@]23C)[C@H]1OC[C@](C)(N)C(C)C | < 0.03 µg/mL |  |  | 
14 | 4 µg/mL | 0.004 µg/mL | 0.5 µg/mL (≈ 0.697 µM) |  |  | CC(C)[C@@H](C)[C@@]1(C)CC[C@]2(C)[C@H]3CC[C@@H]4[C@@]5(COC[C@@]4(C)[C@@H](OC[C@](C)(N)C(C)C)[C@H](n4ncnc4-c4cnccn4)C5)C3=CC[C@@]2(C)[C@@H]1C(=O)O | < 0.03 µg/mL |  |  | 
15 | 4 µg/mL | 0.006 µg/mL | 0.25 µg/mL (≈ 0.333 µM) |  |  | CC(C)[C@@H](C)[C@@]1(C)CC[C@]2(C)[C@H]3CC[C@@H]4[C@@]5(COC[C@@]4(C)[C@@H](OC[C@](C)(N)c4ccccc4)[C@H](n4ncnc4-c4ccncc4)C5)C3=CC[C@@]2(C)[C@@H]1C(=O)O | 0.125 µg/mL | -2.6 deltalog10CFU | -0.5 deltalog10CFU | -1.5 deltalog10CFU
16 | 4 µg/mL | 0.008 µg/mL | 0.25 µg/mL (≈ 0.335 µM) |  |  | COc1cc(-c2ncnn2[C@@H]2C[C@@]34COC[C@](C)([C@@H]3CC[C@H]3C4=CC[C@@]4(C)[C@H](C(=O)O)[C@@](C)([C@H](C)C(C)C)CC[C@]34C)[C@H]2OC[C@](C)(N)C(C)C)ccn1 | < 0.03 µg/mL |  |  | 
17 | 2 µg/mL | 0.007 µg/mL | 0.25 µg/mL (≈ 0.349 µM) |  |  | CC(C)[C@@H](C)[C@@]1(C)CC[C@]2(C)[C@H]3CC[C@@H]4[C@@]5(COC[C@@]4(C)[C@@H](OC[C@H](N)C(C)(C)C)[C@H](n4ncnc4-c4ccncc4)C5)C3=CC[C@@]2(C)[C@@H]1C(=O)O | < 0.03 µg/mL | -2.6 deltalog10CFU | -1 deltalog10CFU | -2.4 deltalog10CFU
18 | 2 µg/mL | 0.005 µg/mL | < 0.03 µg/mL |  |  | CC(C)[C@@H](C)[C@@]1(C)CC[C@]2(C)[C@H]3CC[C@@H]4[C@@]5(COC[C@@]4(C)[C@@H](OC[C@](C)(N)C(C)C)[C@H](n4ncnc4-c4cccnn4)C5)C3=CC[C@@]2(C)[C@@H]1C(=O)O | < 0.03 µg/mL |  |  | 
19 | 1 µg/mL | 0.002 µg/mL | 0.03 µg/mL (≈ 0.0403 µM) | 0.62 µM·kg·h/mg |  | CN[C@@](C)(CO[C@H]1[C@H](n2ncnc2-c2ccncc2)C[C@@]23COC[C@]1(C)[C@@H]2CC[C@H]1C3=CC[C@@]2(C)[C@H](C(=O)O)[C@@](C)([C@H](C)C(C)C)CC[C@]12C)C(C)(C)C | 0.008 µg/mL | -4.2 deltalog10CFU | -1.7 deltalog10CFU | -3.2 deltalog10CFU
20 | 1 µg/mL | 0.001 µg/mL | 0.06 µg/mL (≈ 0.0838 µM) |  |  | CCC(N)(CC)CO[C@H]1[C@H](n2ncnc2-c2ccncc2)C[C@@]23COC[C@]1(C)[C@@H]2CC[C@H]1C3=CC[C@@]2(C)[C@H](C(=O)O)[C@@](C)([C@H](C)C(C)C)CC[C@]12C | < 0.03 µg/mL | -3.3 deltalog10CFU | -1.3 deltalog10CFU | -2.3 deltalog10CFU
